Measurements gathered from unrelated publications.
Compare with care: the assays were run in different laboratories.
Sample: plasma
Route: oral

COC(=O)N[C@@H](C)CNc1nccc(-c2cn(C(C)C)nc2-c2cc(Cl)cc(NS(C)(=O)=O)c2F)n1
Vd/F (human; 50 mg; single dose): 260 L

CC(C)(Sc1ccncc1-c1ccc(C#N)c2ccccc12)C(=O)O
Vd/F (male human; 20 mg; single dose, fed, healthy volunteers): 531 L

C[C@@]1(c2cc(NC(=O)c3ccc(C#N)cn3)ccc2F)C=CSC(N)=N1
Vd/F (human; 3 mg; single dose): 235 L

N#CN1C[C@H](n2nc(-c3ccc(Oc4ccc(Cl)cn4)cc3)c(C(N)=O)c2N)CCC12CC2
Vd/F (human; 600 mg; fed): 1230 L

Cc1cc(Nc2cc(N3CCN(C)CC3)nc(/C=C/c3ccccc3)n2)n[nH]1
Vd/F (human; 200 mg/m²; patients): 2280 L

CCOc1cc([C@@H](CS(C)(=O)=O)N2C(=O)c3cccc(NC(C)=O)c3C2=O)ccc1OC
Vd/F (human; 30 mg; single dose, healthy volunteers): 141 L

CO[C@H]1CC[C@H](N2C(=O)CNc3ncc(-c4ccc(C(C)(C)O)nc4)nc32)CC1
Vd/F (human; 15 mg; patients): 192 L

c1cnc2ccc(Nc3nc(NC4CC4)c4nc[nH]c4n3)cc2c1
Vd/F (human; 100 mg/m²; patients): 163 L

C=C(F)C(=O)N1CCN(c2nc(OC[C@@H]3CCCN3C)nc3c2CCN(c2cccc4cccc(Cl)c24)C3)C[C@@H]1CC#N
Vd/F (human; 600 mg; single dose, fasted): 527 L

C[C@@H](c1ccc2nccn2c1)n1nnc2ncc(-c3cnn(C)c3)nc21
Vd/F (human; 600 mg): 506 L

COc1cc(C(=O)NC2CCN(C)CC2)c(F)cc1Nc1ncc(C(F)(F)F)c(Oc2cccc3c2C(=O)N(C)C3)n1
Vd/F (human; 50 mg; single dose, patients): 581 L

COc1ccc([C@@H]2CN(C(=O)[C@@H](O)CO)C[C@@]2(C)[C@@H](C)O)cc1OC1CN(c2ccc(C)cn2)C1
Vd/F (human; 0.1 mg; single dose, healthy volunteers): 23.8 L

CC(C)(C)OC[C@@H]1C(=O)NCCN1C(=O)C[C@H](N)Cc1cc(F)c(F)cc1F
Vd/F (male human; 5 mg; multiple doses, steady state): 1960 L
